ChEMBL document CHEMBL1828611, “Bisphosphonamidate clodronate prodrug exhibits potent anticancer activity in non-small-cell lung cancer cells” (J Med Chem, 2011)
The source made the active and inactive calls. No cut-off for these calls is given here.

Tests used:
[1] = test system: A549; assay: Antiproliferative activity against human A549 cells after 24 hrs by MTS assay; assay type: functional, cell-based; conditions: A549, 24 h
In short: (§1)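 A549 cells were seeded at 1.5 × 10^3 per well, adhered overnight, and treated over 0.2–300 μM (final 1% DMSO). After treatment, MTS was added for 40 min–2 h and A490 read. Absorbance was converted to percent of vehicle control, and IC50 was obtained by nonlinear dose-response fit.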

[2] = test system: A549; assay: Antiproliferative activity against human A549 cells after 48 hrs by MTS assay; assay type: functional, cell-based; conditions: A549, 48 h; in short: as §1
[3] = test system: A549; assay: Antiproliferative activity against human A549 cells after 72 hrs by MTS assay; assay type: functional, cell-based; conditions: A549, 72 h; in short: as §1
[4] = test system: A549; assay: Anticancer activity in human A549 cells assessed as decrease in viable cells after 48 hrs by trypan blue exclusion assay; assay type: functional, cell-based; conditions: A549, 48 h
In short: (§2)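 A549 cells (RPMI 1640, 10% FBS) were plated at 1.7 × 10^4 per well in 12-well plates, adhered overnight, and dosed from 100X DMSO stocks (final 1% DMSO). Floating and trypsinized cells were pooled, mixed 1:1 with 0.04% trypan blue and viable cells counted. Counts were expressed as percent of control per time point; EC50 is the concentration giving a 50% decrease in cell number.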

[5] = test system: A549; assay: Anticancer activity in human A549 cells assessed as decrease in viable cells after 72 hrs by trypan blue exclusion assay; assay type: functional, cell-based; conditions: A549, 72 h; in short: as §2
[6] = test system: A549; assay: Anticancer activity in human A549 cells assessed as decrease in viable cells after 24 hrs by trypan blue exclusion assay; assay type: functional; in short: as §2
[7] = test system: A549; assay: Ratio of EC50 for human A549 cells after 48 hrs by trypan blue exclusion assay to IC50 for human A549 cells after 48 hrs by MTS assay; assay type: functional
[8] = test system: A549; assay: Anticancer activity against human A549 cells assessed as reduction in cell viability after 72 hrs by crystal voilet staining; assay type: functional, cell-based
In short: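 A549 cells were plated at 1.7 × 10^4 per well in 6-well plates and dosed from 100X DMSO stocks (final 1% DMSO). After 72 h cells were washed twice with PBS, stained 5–15 min with 0.5% crystal violet in 95% EtOH, rinsed with cold water and air-dried.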

[9] = test system: A549; assay: Anticancer activity against human A549 cells assessed as growth inhibition at 10 to 300 uM for 72 hrs followed by 48 hrs incubation after compound wash out; assay type: functional, cell-based
In short: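 A549 cells exposed to 10, 30, 100 and 300 μM for 72 h, then washed to remove drug and given fresh drug-free medium; regrowth was checked after a further 48 h.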

[10] = test system: A549; assay: Cell cycle arrest in human A549 cells assessed as accumulation of cells in G1 phase at 3 uM after 72 hrs measured using propidium iodide staining by FACS analysis; assay type: functional, cell-based
In short: (§3)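 A549 cells were plated at 6.7 × 10^4 per well in 6-well plates and dosed at 0, 3 or 10 μM for 72 h (final 1% DMSO). Cells were fixed in cold 70% ethanol, then stained with 10 μg/mL propidium iodide plus RNase A for 30 min at 37°C.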

[11] = test system: A549; assay: Cell cycle arrest in human A549 cells assessed as accumulation of cells in G1 phase at 10 uM after 72 hrs measured using propidium iodide staining by FACS analysis; assay type: functional, cell-based; in short: as §3
[12] = test system: A549; assay: Cell cycle arrest in human A549 cells assessed as accumulation of cells in G1 phase at 3 uM after 72 hrs measured using propidium iodide staining by FACS analysis in presence of nocodazole; assay type: functional, cell-based
[13] = test system: A549; assay: Cell cycle arrest in human A549 cells assessed as accumulation of cells in G2 phase after 24 hrs measured using propidium iodide staining by FACS analysis; assay type: functional, cell-based
[14] = test system: A549; assay: Anticancer activity against human A549 cells assessed as growth inhibition up to 1 mM by MTS assay; assay type: functional, cell-based
In short: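 A549 cells, plated at 1.5 × 10^3 per well and left to adhere overnight, treated for 24, 48 or 72 h with compounds serially diluted in DMSO (1% DMSO final). MTS dye was added for 40 min to 2 h and absorbance read at 490 nm. Values were expressed as percent of vehicle control; IC50 was taken from nonlinear dose-response fitting.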

[15] = test system: A549; assay: Drug uptake in human A549 cells assessed per 10^4 cells at 10 uM after 8 hrs by LC/MS/MS analysis; assay type: ADME, cell-based; conditions: a549, 8 h
In short: (§4)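 A549 cells were plated at 1.3 × 10^5 per well in 6-well plates and treated at 0, 10 or 30 μM for 8 h. Cells were washed, trypsinized and counted by trypan blue, and pellets were frozen. Lysates in acetonitrile with temazepam internal standard were analysed by LC-MS-MS on a C18 column (isocratic acetonitrile/water 60:40, 0.1% formic acid). Results are reported as ng/10^4 cells.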

[16] = test system: A549; assay: Drug uptake in human A549 cells assessed per 10^4 cells at 30 uM after 8 hrs by LC/MS/MS analysis; assay type: ADME, cell-based; conditions: a549, 8 h; in short: as §4
[17] = test system: A549; assay: Drug uptake in human A549 cells after 8 hrs by LC/MS/MS analysis; assay type: ADME, cell-based; conditions: a549, 8 h; in short: as §4
[18] = test system: A549; assay: Prodrug conversion in human A549 cells assessed as intracellular formation of methylenebis(hydrogen phosphonate) at 10 to 30 uM after 8 hrs using MTBSTFA by LC/MS/MS analysis; assay type: ADME, cell-based; conditions: a549, 8 h
In short: (§5)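 A549 cells, plated at 1.3 × 10^5 per well, dosed for 8 h, PBS-washed, trypsinized, counted by trypan blue, then pellets PBS-washed and frozen at −80°C. Lysate was derivatized with MTBSTFA to tetra-silyl bisphosphonate for 1 h, cooled, diluted 1:5 in acetonitrile, and analysed by LC-MS-MS (C18, isocratic acetonitrile/water 70:30, 0.1% formic acid, 0.2 mL/min). Detection was qualitative.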

[19] = test system: A549; assay: Drug uptake in human A549 cells at 30 uM after 8 hrs using MTBSTFA by LC/MS/MS analysis; assay type: ADME, cell-based; conditions: a549, 8 h; in short: as §5

Row | SMILES | IC50 [1] | IC50 [2] | IC50 [3] | EC50 [4] | EC50 [5] | Activity [6] | Ratio IC50 [7] | other results
1 | CN(CCCCCl)P(=O)(OCc1ccc([N+](=O)[O-])cc1)C(Cl)(Cl)P(=O)(OCc1ccc([N+](=O)[O-])cc1)N(C)CCCCCl (stereo unspecified) | 7.6 µM | 5.2 µM | 4.4 µM | 19 µM | 16 µM | 57% | 3.6 | Activity [8]: Active; growth inhibition (GI) [9]: Active; Activity [10]: Active; Activity [11]: Active; Activity [12]: Active
2 | COC(=O)Nc1nc2cc(C(=O)c3cccs3)ccc2[nH]1 | – | – | – | – | – | – | – | Activity [13]: Active
3 | O=P(O)(O)C(Cl)(Cl)P(=O)(O)O | – | – | – | – | – | – | – | growth inhibition (GI) [14]: inactive
4 | CN(CCCCCl)P(=O)(CP(=O)(OCc1ccc([N+](=O)[O-])cc1)N(C)CCCCCl)OCc1ccc([N+](=O)[O-])cc1 (stereo unspecified) | 17 µM | 15 µM | 13 µM | 24 µM | 25 µM | <50% | 1.6 | Drug uptake [15]: 68.6 ng; Drug uptake [16]: 169.3 ng; Drug uptake [17]: Dose-dependent effect; Activity [18]: Active
5 | O=P(O)(O)CP(=O)(O)O [MEDRONIC ACID] | – | – | – | – | – | – | – | Drug uptake [19]: Active
